The record followed here is ChEMBL document CHEMBL2086388, “Antihyperglycemic effect of syringaldehyde in streptozotocin-induced diabetic rats” (2012).

Test [1] deals with Rattus norvegicus. Briefly: Antihyperglycemic activity in STZ-induced diabetic rats assessed as reduction in plasma glucose levels at 100 mg/kg, po. The test is classed as functional.
The subject of test [2] is Rattus norvegicus. The test can be described thus: Antihyperglycemic activity in Wistar rats assessed as reduction in plasma glucose levels at 7.2 mg/kg, iv administered 30 mins prior to glucose challenge measured after 120 mins. In kind it is functional, organism-based. Also on record: dose 7.2 mg/kg. In a few lines:
(§1)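 IV glucose challenge in pentobarbital-anesthetized (30 mg/kg ip) Wistar rats. Compound 7.2 mg/kg or saline injected into the tail vein; 30 min later the 0-min sample was drawn. Glucose 60.0 mg/kg then given via the femoral vein. Tail-vein plasma glucose measured at 5–120 min and compared with the vehicle group at each time. n=8.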

The subject of test [3] is Rattus norvegicus. The test can be described thus: Antihyperglycemic activity in iv dosed STZ-induced diabetic Wistar rats assessed as reduction in plasma glucose levels administered as bolus dose measured after 60 mins. The test is classed as functional, organism-based. A digest of the protocol: (§2)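 Fasted rats made diabetic with STZ 60 mg/kg iv (plasma glucose ≥20 mmol/L plus polyuria) and used 2 weeks later. Compound dissolved in normal saline and given as an iv bolus over 1.8–7.2 mg/kg; controls got saline. Tail-vein plasma glucose measured at 60 min under pentobarbital 30 mg/kg ip. Activity = [(Gi−Gt)/Gi]×100%. n=8.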

The test system of test [4] is Rattus norvegicus. Briefly: Antihyperglycemic activity in STZ-induced diabetic Wistar rats assessed as reduction in plasma glucose levels at 7.2 mg/kg, iv administered as bolus dose measured after 60 mins. In kind it is functional. To be noted: 1 h. In a few lines:
as §2

Test [5] has as its system Rattus norvegicus. Briefly: Antihyperglycemic activity in STZ-induced diabetic Wistar rats assessed as reduction in plasma glucose levels at 1.8 mg/kg, iv administered as bolus dose measured after 60 mins. In kind it is functional. Also on record: scale not given: the % may be the effect or the level left. A digest of the protocol:
as §2

The subject of test [6] is Rattus norvegicus. The test can be described thus: Antihyperglycemic activity in Wistar rats assessed as reduction in plasma glucose levels at 7.2 mg/kg, iv administered as bolus dose measured after 60 mins. In kind it is functional. Also on record: scale not given: the % may be the effect or the level left. In a few lines: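 Normal fasted Wistar rats, n=8. Compound in saline given iv at 7.2 mg/kg. Tail-vein plasma glucose taken under pentobarbital anesthesia. Lowering expressed as percent decrease from the initial glucose value.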

Test [7] has as its system L6. Briefly: Induction of glucose uptake in rat L6 cells after 60 mins by 2-NBDG fluorescence assay. The test is classed as functional, cell-based. A digest of the protocol: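 Rat L6 cells grown 48 h, trypsinized, 1×10^6 cells/mL. Cells incubated in PBS with 0.2 mM 2-NBDG plus compound or vehicle, 37 °C, 60 min in the dark. Then washed three times with cold PBS. Fluorescence read at ex 488/em 520 nm. Eight experiments per group, means ± SEM.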

The test system of test [8] is Rattus norvegicus. Briefly: Antidiabetic activity in STZ-induced diabetic Wistar rats assessed as increase in response to exogenous insulin at 7.2 mg/kg, iv tid for 3 days. In kind it is functional, organism-based. Further details: dose 7.2 mg/kg. A digest of the protocol:
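STZ-diabetic rats (STZ 60 mg/kg iv, glucose ≥20 mmol/L, used 2 weeks later) first given long-acting human insulin 1 IU/kg once daily. Compound or saline then given iv three times daily for 3 days. Challenge was short-acting human insulin iv 0.1–1.0 IU/kg. Femoral-vein blood taken at 30 min for plasma glucose. n=8 per group, means ± SE.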

For test [9], the system named is Rattus norvegicus. The test can be described thus: Antihyperglycemic activity in Wistar rats assessed as reduction in plasma glucose levels at 7.2 mg/kg, iv administered 30 mins prior to glucose challenge measured after 5 mins. The test is classed as functional, organism-based. Also on record: dose 7.2 mg/kg. A digest of the protocol:
as §1

In test [10] the test system is Rattus norvegicus. Briefly: Antihyperglycemic activity in Wistar rats assessed as reduction in plasma glucose levels at 7.2 mg/kg, iv administered 30 mins prior to glucose challenge measured after 30 mins. The test is classed as functional, organism-based. Also on record: dose 7.2 mg/kg. In a few lines:
as §1

Calls of active or inactive are those of the source. The rule behind the calls is not given here.

Take `CN(C)C(=N)NC(=N)N` [METFORMIN]: in [1], the maximum response (Emax) at 100 mg/kg is 32%.
In the case of `COc1cc(C=O)cc(OC)c1O` [SYRINGALDEHYDE], in test [2], the result was inactive. Moreover, the Activity result in [3] was “Dose-dependent effect”; in test [5], 11.08%; in test [6] it was 25.93%; in test [7], “Dose-dependent effect”. Moreover, the Emax at 7.2 mg/kg in test [4] came to 31.3%. In addition, the result in test [8], in [9] and in test [10] was Active.
